Source: BindingDB's records for doi:10.1021/jm00077a013 (Takeda Chemical Industries, 1994)

Target: T1, Endothelin-1 receptor (Sus scrofa, UniProt Q29010)
T1 sequence (Q29010 whole entry): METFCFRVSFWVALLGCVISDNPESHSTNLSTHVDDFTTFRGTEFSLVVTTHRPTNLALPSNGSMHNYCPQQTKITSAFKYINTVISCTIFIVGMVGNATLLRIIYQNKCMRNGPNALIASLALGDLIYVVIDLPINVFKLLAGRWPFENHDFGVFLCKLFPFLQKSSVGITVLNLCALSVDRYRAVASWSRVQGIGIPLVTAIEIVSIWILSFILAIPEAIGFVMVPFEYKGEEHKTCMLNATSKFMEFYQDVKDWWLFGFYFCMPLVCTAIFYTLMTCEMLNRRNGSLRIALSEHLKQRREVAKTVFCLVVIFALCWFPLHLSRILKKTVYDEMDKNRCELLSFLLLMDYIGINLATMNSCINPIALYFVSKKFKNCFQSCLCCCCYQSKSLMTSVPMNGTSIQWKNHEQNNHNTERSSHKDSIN
Assay: Tested for the competitive binding versus [125I]- ET-1 determined in porcine cardiac ventricular membrane for Endothelin A receptor
Summary of the method: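 Membranes (porcine cardiac ventricle at 12 μg/mL for ETA; bovine cerebrum at 150 μg/mL for ETB) in pH 7.2 Tris/EGTA/Mg acetate/0.1% BSA buffer with protease inhibitors. Incubated with 100 pM [125I]ET-1 and varied compound for 1 h at 25 °C, then filtered and counted by gamma counter. IC50 given as mean ± SEM of ≥3 determinations.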

Work on `CC[C@H](C)[C@H](NC(=O)[C@H](CC1CCCCC1)NC(=O)[C@@H](NC(=O)[C@H](CC(C)C)NC(=O)[C@H](Cc1c[nH]cn1)NC(=O)[C@@H]1CSSC[C@H](N)C(=O)N[C@@H](CO)C(=O)N[C@H]2CSSC[C@H](NC(=O)[C@H](CCC(=O)O)NC(=O)[C@H](CCCCN)NC(=O)[C@H](CC(=O)O)NC(=O)[C@H](CCSC)NC(=O)[C@H](CC(C)C)NC(=O)[C@H](CO)NC(=O)[C@H](CO)NC2=O)C(=O)N[C@@H](C(C)C)C(=O)N[C@@H](Cc2ccc(O)cc2)C(=O)N[C@@H](Cc2ccccc2)C(=O)N1)[C@@H](C)O)C(=O)N[C@@H](Cc1c[nH]c2ccccc12)C(=O)O` yielded an IC50 of 0.7 nM.
